Results from ChEMBL document CHEMBL1255269 (Antimicrob Agents Chemother, 2008).
Activity calls are given as the source filed them. The calls are words filed in the database; no cut-off is given here.

Key:
[1] = Volume of distribution in pigeon at 30 mg/kg, iv by naive pooling approach; format: ADME, organism-based; design: dose 30 mg/kg, route intravenous; conditions: columba livia, in vivo
In short: (§1)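 Crossover design, one week apart, 24 homing pigeons. […] Blood taken at 0.25–8 h, six samples per time point; plasma assayed by HPLC-UV (linear 0.05–20 μg/ml). Data fitted by naive pooling, iv biexponential and oral triexponential two-compartment models, plus nonlinear mixed-effects modelling; F derived from mean AUC0–∞.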

[2] = Mean residence time in pigeon at 30 mg/kg, iv by naive pooling approach; format: ADME, organism-based; design: dose 30 mg/kg, route intravenous; conditions: columba livia, in vivo, read-out: Time; in short: as §1
[3] = Half life at beta phase in pigeon at 30 mg/kg, iv by naive pooling approach; format: ADME, organism-based; design: dose 30 mg/kg, route intravenous; conditions: columba livia, in vivo; in short: as §1
[4] = Half life at beta phase in pigeon at 30 mg/kg, po by naive pooling approach; format: ADME, organism-based; design: dose 30 mg/kg, route oral; conditions: columba livia, in vivo; in short: as §1
[5] = Oral bioavailability in pigeon at 30 mg/kg, po by naive pooling approach; format: ADME, organism-based; conditions: columba livia, in vivo; in short: as §1
[6] = Tmax in pigeon at 30 mg/kg, po by naive pooling approach; format: ADME, organism-based; design: dose 30 mg/kg, route oral; conditions: columba livia, in vivo; in short: as §1
[7] = Cmax in pigeon at 30 mg/kg, po by naive pooling approach; format: ADME, organism-based; design: dose 30 mg/kg, route oral; conditions: columba livia, in vivo; in short: as §1
[8] = Volume of distribution in central compartment in pigeon at 30 mg/kg, iv; format: ADME, organism-based; design: dose 30 mg/kg, route intravenous; conditions: columba livia, in vivo; in short: as §1
[9] = Oral bioavailability in pigeon at 30 mg/kg, po; format: ADME, organism-based; conditions: columba livia, in vivo; in short: as §1
[10] = Plasma protein binding in pigeon at 10 ug/ml; format: ADME, cell-free; conditions: columba livia, read-out: PPB (converted)
In short: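 Ultrafiltration through a 30K membrane, free drug in the ultrafiltrate measured by HPLC. Bound drug taken as total minus free.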

Salmonella typhimurium [11] = test: Antimicrobial activity against Salmonella enterica subsp. enterica serovar Typhimurium PT99/DAB69 at 2 ug/ml after 16 hrs; format: functional
In short: (§2)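 Killing curve in Mueller-Hinton broth inoculated with 5 × 10^5 CFU of the strain (grown in LB, 37°C, 16 h, static). […] Tenfold dilutions plated onto Mueller-Hinton agar at several time points after inoculation; the decrease in log10 CFU is read at 16 h.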

Salmonella typhimurium [12] = test: Antimicrobial activity against Salmonella enterica subsp. enterica serovar Typhimurium PT99/DAB69 at 4 ug/ml after 16 hrs; format: functional; in short: as §2
Salmonella typhimurium [13] = test: Antimicrobial activity against Salmonella enterica subsp. enterica serovar Typhimurium PT99/DAB69 in pigeon kidney assessed as decrease in bacterial count relative to untreated control; format: functional, organism-based
In short: (§3)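 Homing pigeons, 10 per group, housed individually. Crop inoculation with 10^8 CFU in 1 ml PBS. […] Tissue CFU per gram counted by plating tenfold dilutions on brilliant green agar, with enrichment in buffered peptone water and tetrathionate broth if direct plating was negative.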

Salmonella typhimurium [14] = test: Antimicrobial activity against Salmonella enterica subsp. enterica serovar Typhimurium PT99/DAB69 in pigeon spleen assessed as decrease in bacterial count relative to untreated control; format: functional, organism-based; in short: as §3
Columba livia = test: Drug uptake in Salmonella enterica subsp. enterica serovar Typhimurium PT99/DAB69 infected pigeon at 26 to 45 mg/kg; format: ADME, organism-based; design: dose 26-45 mg/kg; conditions: in vivo
in vivo [15] = conditions: columba livia, plasma, iv, 30 mg/kg
in vivo [16] = conditions: columba livia, plasma, po, 30 mg/kg
in vivo [17] = conditions: columba livia, plasma, iv, 30 mg/kg; remark: listed apart in the source
in vivo [18] = conditions: columba livia, plasma, po, 30 mg/kg; remark: listed apart in the source

`CS(=O)(=O)c1ccc([C@@H](O)[C@@H](CF)NC(=O)C(Cl)Cl)cc1` [FLORFENICOL] showed a Vd [1] of 2.02 L/kg, an MRT [2] of 1.43 h and a half-life [3] of 1.73 h. The half-life [4] was 2.69 h, the bioavailability [5] was 58.5% and the Tmax [6] was 0.69 h. The Cmax [7] was 5100 ng/mL, the Vd [8] was 0.88 L/kg and the bioavailability [9] was 60%. For the same compound, the fraction unbound at 10 ug/ml [10] was 0.288, the log10cfu (Salmonella typhimurium [11]) was 1 and the log10cfu (Salmonella typhimurium [12]) was 2. For the same compound, the Activity (Salmonella typhimurium [13]) was “inactive”, the Activity (Salmonella typhimurium [14]) was “inactive” and the Drug uptake (Columba livia) was 35 mg/kg. For the same compound, the AUC(0-inf) (in vivo [15]) was 21300 ng·h/mL, the AUC(0-inf) (in vivo [16]) was 12500 ng·h/mL and the AUC(0-inf) (in vivo [17]) was 22700 ng·h/mL. For the same compound, the AUC(0-inf) (in vivo [18]) was 13100 ng·h/mL.
